Data set [1] deals with Mus musculus. Put plainly: Antinociceptive activity in Kunming mouse model of acute pain assessed as inhibition of acetic acid-induced writhes at 5 mg/kg, ip administered 30 mins prior to acetic acid challenge measured for 30 mins. It is filed as functional, organism-based. The method in brief: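 Acute-pain model in mice: compounds given ip, and writhing counted against vehicle-injected mice.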

In data set [2] the test system is Mus musculus. Put plainly: Antinociceptive activity in Kunming mouse model of acute pain assessed as inhibition of acetic acid-induced writhes at 0.08 mg/kg, ip administered 30 mins prior to acetic acid challenge measured for 30 mins in presence of nonselective opioid antagonist naloxone. In kind it is functional, organism-based.
The test system of data set [3] is Mus musculus. Put plainly: Antinociceptive activity in ip dosed Kunming mouse model of acute pain assessed as inhibition of acetic acid-induced writhes administered 30 mins prior to acetic acid challenge measured for 30 mins. It is filed as functional. Particulars: for ED50: read-out: ID50 (the source's name). The procedure, abridged:
(§1)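 Acetic acid-induced writhing in mice after ip dosing, with a vehicle-injected group for comparison. Reported as mean ± SEM of 12 mice per group. Significance vs vehicle by one-way ANOVA followed by Bonferroni test.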

Data set [4] has as its system Mus musculus. Put plainly: Antinociceptive activity in Kunming mouse model of STZ-induced diabetic neuropathy pain assessed as increase in paw withdrawal mechanical threshold at 0.2 to 0.4 mg/kg, po relative to gabapentin. It is filed as functional. The procedure, abridged: (§2)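 Streptozotocin-diabetic mice with mechanical hyperalgesia were dosed orally (n = 8), with vehicle and gabapentin groups for comparison. Data are mean ± SEM. Significance vs vehicle by one-way ANOVA followed by Bonferroni test.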

Data set [5] concerns Mus musculus. Put plainly: Antinociceptive activity in po dosed Kunming mouse model of STZ-induced diabetic neuropathy pain assessed as complete reversal of mechanical hyperalgesia. It is filed as functional, organism-based. The procedure, abridged: as §2
Data set [6] concerns Mus musculus. Put plainly: Antinociceptive activity in ip dosed Kunming mouse model of formalin-induced pain assessed as reduction of time spent in licking in phase 1 administered 30 mins before formalin injection measured for 5 mins. In kind it is functional, organism-based. The procedure, abridged: (§3)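 Formalin test scored in phase I and phase II after ip dosing, against a vehicle group (n = 10). Control drugs used: morphine and ibuprofen. Data are mean ± SEM. Significance vs vehicle by one-way ANOVA followed by Bonferroni test.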

Data set [7] has as its system Mus musculus. Put plainly: Antinociceptive activity in Kunming mouse assessed as increase in licking latency time at 0.08 mg/kg, ip by hot plate test. In kind it is functional, organism-based.
Data set [8] can be described thus: Selectivity index, ratio of LD50 for toxicity in Kunming mouse to ID50 for antinociceptive activity in Kunming mouse model of acute pain. In kind it is organism-based. Particulars: in vivo, read-out: Selectivity Index.
Data set [9] deals with Mus musculus. Put plainly: Toxicity in ip dosed Kunming mouse by Karber's method. It is filed as organism-based. Particulars: in vivo.
For data set [10], the system named is Mus musculus. Put plainly: Antinociceptive activity in Kunming mouse model of acute pain assessed as inhibition of acetic acid-induced writhes at 0.08 mg/kg, ip administered 30 mins prior to acetic acid challenge measured for 30 mins relative to control. In kind it is functional. The procedure, abridged:
as §1

The test system of data set [11] is Mus musculus. Put plainly: Antinociceptive activity in ip dosed Kunming mouse model of formalin-induced pain assessed as reduction of time spent in licking in phase 2 administered 30 mins before formalin injection measured for 15 to 30 mins. In kind it is functional, organism-based. The method in brief: as §3
Data set [12] has as its system Mus musculus. Put plainly: Antinociceptive activity in Kunming mouse model of formalin-induced pain assessed as reduction of time spent in licking in phase 1 at 2 mg/kg, ip administered 30 mins before formalin injection measured for 5 mins. It is filed as functional, organism-based. The procedure, abridged: as §3
In data set [13] the test system is Mus musculus. Put plainly: Antinociceptive activity in Kunming mouse model of acute pain assessed as inhibition of acetic acid-induced writhes at 0.8 mg/kg, ip administered 30 mins prior to acetic acid challenge measured for 30 mins in presence of nonselective opioid antagonist naloxone. In kind it is functional, organism-based.
For data set [14], the system named is Mus musculus. Put plainly: Antinociceptive activity in Kunming mouse model of formalin-induced pain assessed as reduction of time spent in licking in phase 2 at 2 mg/kg, ip administered 30 mins before formalin injection measured after 15 mins up to 30 mins. It is filed as functional, organism-based. The method in brief:
as §3

For data set [15], the system named is Mus musculus. Put plainly: Antinociceptive activity in Kunming mouse model of STZ-induced diabetic neuropathy pain assessed as increase in paw withdrawal mechanical threshold at 50 mg/kg, po. It is filed as functional, organism-based. The method in brief: as §2
For data set [16], the system named is Mus musculus. Put plainly: Antinociceptive activity in Kunming mouse model of formalin-induced pain assessed as reduction of time spent in licking in phase 2 at 60 mg/kg, ip administered 30 mins before formalin injection measured after 15 mins up to 30 mins. It is filed as functional, organism-based. The method in brief:
(§4)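 Formalin test in mice with phases I and II scored separately. Compounds given ip, n = 10 per group. Data are mean ± SEM, compared with the vehicle group by one-way ANOVA followed by the Bonferroni test.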

The test system of data set [17] is Mus musculus. Put plainly: Antinociceptive activity in Kunming mouse model of formalin-induced pain assessed as reduction of time spent in licking in phase 1 at 60 mg/kg, ip administered 30 mins before formalin injection measured for 5 mins. In kind it is functional, organism-based. The method in brief:
as §4

The test system of data set [18] is Mus musculus. Put plainly: Antinociceptive activity in Kunming mouse assessed as increase in licking latency time at 0.02 to 0.08 mg/kg, ip by hot plate test. In kind it is functional, organism-based. A general note: In hot-plate and tail-flick tests a longer latency is read as antinociception.

The source made the active and inactive calls.

Usually LD50 stands for the dose at which mortality reaches 50%. A word on the inhibition in vivo: it is the relative decrease from the control value, in per cent.

Take `CC1(C)[C@@H](O[C@@H]2O[C@H](CO)[C@@H](O)[C@H](O)[C@H]2O)[C@@H](O)[C@H]2[C@](C)(O)[C@@H]3CC[C@@H]4[C@@H](O)[C@@]3(C[C@@H](O)[C@@]21O)C[C@@]4(C)O`: in the data set with Mus musculus [1], the inhibition result was “inactive”.

As to `CC1(C)[C@H]2O[C@H]2[C@H]2[C@](C)(O)[C@@H]3CC[C@@H]4[C@@H](O)[C@@]3(C[C@@H](O)[C@@]21O)C[C@@]4(C)O`, the inhibition result with Mus musculus [2] was “Active”. The inhibition result with Mus musculus [3] was “Dose-dependent effect”. The ED50 in the data set on Mus musculus [3] was determined as 0.0469 mg/kg. Besides, in the data set on Mus musculus [4], the “fold change (FC)” value was 100. In addition, the Activity entry in the data set on Mus musculus [5], with Mus musculus [6] and with Mus musculus [11] was “Dose-dependent effect” throughout. Also, the result in the data set on Mus musculus [7] was Active. Further, the selectivity ratio in data set [8] turned out to be 5.8. Further, the LD50 with Mus musculus [9] came out at 0.271 mg/kg. The inhibition in vivo at 0.08 mg/kg in the data set on Mus musculus [10] was found to be 73.7%.

`CC1(C)[C@@H](O)C[C@H]2[C@](C)(O)[C@@H]3CC[C@@H]4[C@@H](O)[C@@]3(C[C@@H](O)[C@@]21O)C[C@@]4(C)O` [GRAYANOTOXIN III]: the inhibition in vivo at 0.08 mg/kg in the data set with Mus musculus [10] came to 55.6%.

Regarding `C=C1[C@@H]2CC[C@@H]3[C@@H](O)[C@@]2(C[C@@H](O)[C@@]2(O)[C@H]1C[C@H](O)C2(C)C)C[C@@]3(C)O`, the inhibition entry in the data set with Mus musculus [1] was “Active”.

Turning to `CC1(C)[C@@H](O)[C@@H](O)[C@@H]2[C@@](C)(O)[C@@H]3CC[C@@H]4[C@@H](O)[C@@]3(C[C@@H](O)[C@@]21O)C[C@@]4(C)O`, the inhibition result in the data set on Mus musculus [1] is “Active”.

Consider `CC1=C2CC[C@@H]3[C@@H](O)[C@@]2(C[C@@H](O)[C@@]2(O)[C@H]1[C@@H](O)[C@H](O)C2(C)C)C[C@@]3(C)O`, for which the inhibition result in the data set on Mus musculus [1] was “inactive”.

For `CN1CC[C@]23c4c5ccc(O)c4O[C@H]2[C@@H](O)C=C[C@H]3[C@H]1C5` [MORPHINE], in the data set on Mus musculus [3], the ED50 was found to be 0.343 mg/kg. For the same compound, the outcome with Mus musculus [12] and in the data set on Mus musculus [14] was Active. The inhibition entry in the data set with Mus musculus [13] is “inactive”.

Turning to `C=C1[C@@H]2[C@@H](O)[C@H](O)C(C)(C)[C@@]2(O)[C@H](O)C[C@]23C[C@@](C)(O)[C@H](CC[C@@H]12)[C@H]3O`, the inhibition result with Mus musculus [1] is “inactive”.

Regarding `C=C1[C@@H]2[C@H](O)[C@H](O[C@@H]3O[C@H](CO)[C@@H](O)[C@H](O)[C@H]3O)C(C)(C)[C@@]2(O)[C@H](O)C[C@]23C[C@@](C)(O)[C@H](CC[C@@H]12)[C@H]3O`, the inhibition entry with Mus musculus [1] is “inactive”.

Regarding `C=C1[C@@H]2[C@@H](O)[C@H](O[C@@H]3O[C@H](CO)[C@@H](O)[C@H](O)[C@H]3O)C(C)(C)[C@@]2(O)[C@H](O)C[C@]23C[C@@](C)(O)[C@H](CC[C@@H]12)[C@H]3O`, the inhibition result in the data set on Mus musculus [1] was “inactive”.

In the case of `CC1(C)[C@@H](O[C@@H]2O[C@H](CO)[C@@H](O)[C@H](O)[C@H]2O)[C@@H](O)[C@@H]2[C@@](C)(O)[C@@H]3CC[C@@H]4C[C@@]3(C[C@@H](O)[C@@]21O)C[C@@]4(C)O`, the inhibition result in the data set with Mus musculus [1] was “Active”.

Take `CC1(C)[C@H]2O[C@H]2[C@H]2[C@](C)(O)[C@@H]3C[C@@H](O)[C@@H]4[C@@H](O)[C@@]3(C[C@@H](O)[C@@]21O)C[C@@]4(C)O`: the inhibition entry with Mus musculus [1] was “Active”.

Consider `NCC1(CC(=O)O)CCCCC1`, for which, in the data set with Mus musculus [15], the result was Active.

Regarding `CC(C)Cc1ccc(C(C)C(=O)O)cc1` (stereo not drawn), the result in the data set on Mus musculus [16] was Active. The outcome with Mus musculus [17] was inactive.

For the compound `CC1(C)[C@@H](O)[C@H](O)[C@H]2[C@](C)(O)[C@@H]3CC[C@@H]4[C@@H](O)[C@@]3(C[C@@H](O)[C@@]21O)C[C@@]4(C)O`, the inhibition entry in the data set with Mus musculus [2] was “Active”. Besides, the result with Mus musculus [18] was inactive. Moreover, in the data set on Mus musculus [3], the inhibition result was “Dose-dependent effect”. For the same compound, in the data set with Mus musculus [3], the ED50 amounted to 0.0727 mg/kg. Besides, the “fold change (FC)” value in the data set on Mus musculus [4] is listed as 100. For the same compound, the Activity entry with Mus musculus [5], in the data set with Mus musculus [6] and in the data set with Mus musculus [11] was “Dose-dependent effect” throughout. In data set [8], the selectivity ratio is 24.6. This compound also yielded an LD50 in the data set with Mus musculus [9] of 1.791 mg/kg. In addition, in the data set on Mus musculus [10], the inhibition in vivo at 0.08 mg/kg turned out to be 64.2%.

`C=C1[C@@H]2CC[C@@H]3C[C@@]2(C[C@@H](O)[C@@]2(O)[C@@H]1[C@H](O)[C@H](O)C2(C)C)C[C@@]3(C)O`: the inhibition entry in the data set on Mus musculus [1] is “Active”.

On to `C=C1[C@@H]2[C@H](O)[C@H](O)C(C)(C)[C@@]2(O)[C@H](O)C[C@]23C=C(C)[C@H](CC[C@@H]12)[C@H]3O`, for which the inhibition entry in the data set on Mus musculus [1] was “inactive”.

With `CC1(C)[C@@H](O[C@@H]2O[C@H](CO)[C@@H](O)[C@H](O)[C@H]2O)[C@H](O)[C@H]2[C@](C)(O)[C@@H]3CC[C@@H]4[C@@H](O)[C@@]3(C[C@@H](O)[C@@]21O)C[C@@]4(C)O`, the inhibition entry with Mus musculus [1] was “Active”.

As to `C=C1C[C@@]23C[C@@H](O)[C@@]4(O)[C@H](C(=C)[C@@H]2CC[C@@H]1[C@H]3O)[C@@H](O)[C@H](O)C4(C)C`, in the data set on Mus musculus [1], the inhibition result was “inactive”.

Values taken from ChEMBL document CHEMBL3763151, “Antinociceptive Grayanoids from the Roots of Rhododendron molle” (J Nat Prod, 2015).
